# The whole screen tested about 2,500 compounds, of which about 460 (18%) were called active. These entries were drawn from the full list. Values without a mark were called inactive.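 The calls were made as follows: active = mean activation above a cutoff of low control average plus 3 SD from the earlier screen (cut at about 12% in these data); inactive = the rest.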
# Assay: IANBD-channel fluorescence artefacts in buffer – biochemical, artefact control for cardiac RTF calcium sensitizer project, confirmation (AID 504382)
# Conditions: IANBD fluorescence interference counterscreen, EC20 Ca2+, at 7.2 µM, hits give high values, scaled: EC20 calcium 0, EC100 calcium 100
# Summary of the method: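 Also added: EC20 calcium, 0.472 mM; dosing: single nominal 7.2 µM compound dose, 0.7% DMSO final; timing: 15 min, 25 °C; detection: fluorescence intensity, excitation 480 nm, emission 540 nm; replicates: each compound tested in triplicate wells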
row,Compound,fluorescence artifact activation
1,Cc1cc2nc3c(=O)[nH]c(=S)[nH]c3nc2cc1NC(=O)C(F)(F)F,5.96%
2,CC1(C)CC2CC(C)(CN2C(=S)Nc2ccccc2F)C1 (stereo not given),0.69%
3,COc1ccc(CNC(=O)c2sc(=S)n(-c3ccccc3)c2N)cc1,9.19%
4,CCOc1ccc(C(=O)NCC(=O)Nc2ncccc2C)cc1OCC,1.27%
5,O=C(NCCCN1CCOCC1)C(=O)NCc1ccco1,0.11%
6,COc1ccc2[nH]c3c(c2c1)CCNC3c1ccc([N+](=O)[O-])o1 (stereo not given),-0.02%
7,CN1C2CCC1/C(=C/c1cccn1C)C(=O)/C2=C\c1cccn1C,0.09%
8,NC(=O)c1ccccc1N/C=C/C(=O)c1ccc(Cl)cc1Cl,1.35%
9,COc1cc(/C=C2/SC(=S)N(CCC(=O)Nc3ccccc3)C2=O)cc(OC)c1OC,0.06%
10,O=C(O)c1ccccc1-c1ccc(/C=C/c2cc(C(F)(F)F)[nH]c(=O)n2)o1,0.16%
11,O=C(C1=NN(c2ccccc2)C2C(=O)N(c3ccccc3Cl)C(=O)C12)c1ccccc1 (stereo not given),1.06%
12,COc1ccccc1C(=O)Oc1ccc2c(c1)O/C(=C\c1ccncc1)C2=O,8.13%
13,COc1ccc(OC)c(NC(=O)c2cc(S(=O)(=O)N(C)C)ccc2N2CCCC2)c1,0.05%
14,C/C(=N/Nc1ccnc2cc(Cl)ccc12)c1ccc(N)cc1,2.55%
15,CC1(C)CC(=O)c2sc(NC(=O)Cc3cccs3)nc2C1,0.43%
16,CC(=O)C1=C(O)CCCC1=NCc1nc2ccccc2[nH]1,0.23%
17,O=C(CSc1nc2ccccc2s1)c1cc2ccccc2o1,6.22%
18,CC1=Nc2ccccc2/C1=C\c1nc(-c2ccc(F)cc2)oc1O,0.71%
19,Cc1ccc(C)c(S(=O)(=O)N2CCCC2CNC(=O)C(=O)NC2CC2)c1 (stereo not given),0.11%
20,O=C(C1CCN(Cc2ccc(OCc3ccccc3)cc2)CC1)N1CCCC1,0.13%
21,CCn1c(C)c(CCC(=O)O)c(=O)n2nc(-c3ccccc3OC)cc12,0.2%
22,O=C1CSC(=S)N1c1ccc(O)cc1,0.03%
23,Cc1ccc(SCC(=O)OCC(=O)NCc2cccs2)cc1,2.52%
24,O=c1oc2c(CN3CCCCC3)c(O)ccc2cc1-c1nc2ccccc2[nH]1,60.5% (active)

row,Compound,fluorescence artifact activation
1,COc1cc(OC)c(C(=O)NC2CCCCCC2)cc1OC,-0.01%
2,Cc1cccn2c(=O)c(/C=C3\SC(=S)NC3=O)c(NCCCN3CCOCC3)nc12,21.4% (active)
3,C=CC[C@@H](CC(=O)N(CCO)Cc1ccccc1)C(=O)N[C@@H](COC(=O)[C@@H](CC=C)Cc1ccc(F)cc1)Cc1ccccc1,0.09%
4,CSc1nnc(N(CCC#N)CCC#N)s1,11.2%
5,CC1CCCCC1NS(=O)(=O)CCNC(=O)c1ccccc1 (stereo not given),-0.01%
6,Oc1[nH]c2ccccc2c1N=Nc1ccccc1F,-0.02%
7,Cc1onc(-c2c(F)cccc2Cl)c1C(N)=S,6.57%
8,COc1ccc2c(c1)c(/C=C/c1cc[n+](C)cc1)cn2C,0.08%
9,O=C1CCC[C@@H]2C[C@@]3(C[C@@H]4CCN1[C@H]24)Nc1cc([N+](=O)[O-])ccc1NC3=NC1CCCCC1,10.3%
10,O=C(NN1C(=O)/C(=C/c2ccc(O)cc2)SC1=S)c1ccccc1O,0.14%
11,O=C(NCc1ccc(Cl)cc1)C1CCN(c2cnccn2)CC1,16% (active)
12,C[C@H](CO)N1C[C@H](C)[C@@H](CN(C)Cc2ccncc2)Oc2c(NC(=O)c3ccncc3)cccc2C1=O,1.32%
13,Oc1ccc2ccc3cccc[n+]3c2c1,12.9% (active)
14,CC(=O)/C(C=Nc1noc(C)c1Br)=C(\C)O,11.4%
15,COc1ccc(S(=O)(=O)N2CCC(C(=O)NC(C)CCc3ccccc3)CC2)cc1 (stereo not given),-0.01%
16,Cc1ccc(/C=C/C(=O)N2CCN(S(=O)(=O)c3ccc(C)c(C)c3)CC2)o1,2.09%
17,O=C(NCc1ccccc1Cl)c1ccc2nc[nH]c2c1,-0.08%
18,COc1ccc(C2=NN(C(=O)COC(=O)c3ccc(NC(=O)CC#N)cc3)C(c3ccco3)C2)cc1 (stereo not given),2.58%
19,COc1ccccc1C(=O)n1nc(-c2ccccc2)nc1N,-0.09%
20,CCCCC1OC23CCCCC2C(C#N)(C(=N)O3)C1(C#N)C#N (stereo not given),-0.04%
21,COc1ccc(C(=O)/C=C/c2cn(CC(O)CN3CCN(C)CC3)c3ccccc23)cc1OC (stereo not given),18.9% (active)
22,COc1ccc(-n2nc3c(N4CCC(C(=O)NCc5ccco5)CC4)nnc(C)c3c2C)cc1,0.15%
23,Nc1c(C(=O)c2ccc(Cl)cc2)sc2nsc(SCCN3CCOCC3)c12,0.08%
24,Cc1cc(C)n(-c2ccc(C(=O)O)cc2)n1,0.39%

row,Compound,fluorescence artifact activation
1,Cc1cccc(NC2=Nc3ccccc3N3C2=Nc2c(c(C)nn2-c2ccccc2)C3c2ccc(O)c(O)c2)c1 (stereo not given),96.4% (active)
2,Cc1ccccc1C(=O)NC(=S)NC1CC1,0.12%
3,CCOc1ccc(C(=O)NCC(=O)N2CCC3CCCCC3C2)cc1OCC (stereo not given),59.4% (active)
4,Cc1ccnc2nc(C(=O)OCC(=O)NCCc3ccccc3)nn12,7.51%
5,Cc1cc(C)n(C2CCCCC2OC(=O)CCc2ccccc2)n1 (stereo not given),13% (active)
6,COc1cc(/C=C2\Oc3cc(O)ccc3C2=O)ccc1O,0.16%
7,CCN(CC)c1nc2ccccc2nc1C(C#N)C(=O)NCCc1ccccc1 (stereo not given),164% (active)
8,Cc1ccnc(N2C(=O)c3cccc4c([N+](=O)[O-])ccc(c34)C2=O)c1,3.75%
9,Cc1cc(C=C2C(=O)CCCC2=O)c(C)n1-c1ccccc1,0.05%
10,COc1ccc(/C=N/NC(=O)c2cc(OC)c(OC)c(OC)c2)cc1CN1CCc2cc(OC)c(OC)cc2C1C (stereo not given),7.53%
11,O=C(OCCN1C(=O)c2cccc3c(N4CCOCC4)ccc(c23)C1=O)c1ccc(Cl)cc1,1.59%
12,COc1cccc2c1C(=O)c1c(O)c3c(c(O)c1C2=O)CC(O)(C(=O)CO)CC3OC1CC(N(C)C)C(O)C(C)O1 (stereo not given),40.5% (active)
13,c1ccc(-c2cn3nc4c(nc3n2)CCCC4)cc1,19.1% (active)
14,CS(=O)(=O)Nc1ccc(C2=NN(C(=O)CCCC(=O)O)C(c3cccs3)C2)cc1 (stereo not given),16.5% (active)
15,CC(C)Oc1ccc(/C(O)=C2/C(=O)C(=O)N(CCN3CCNCC3)C2c2cccc([N+](=O)[O-])c2)cc1 (stereo not given),1.8%
16,O=C(c1cc(Cl)ccc1O)N1CCN(S(=O)(=O)c2cccs2)CC1,114% (active)
17,O=C(CSc1n[nH]c(-c2cccs2)n1)N1CCOCC1,-0.05%
18,CCOC(=O)/C(C#N)=C\C=C1C=CN(C)C=C1,0.04%
19,CC(=O)N1CCCc2cc(S(=O)(=O)N3CCCC(C(=O)Nc4cccc(C)c4)C3)ccc21 (stereo not given),0.1%
20,Cc1ccc([C@@H]2C3COCC=C3C(C#N)=C(N)C2(C#N)C#N)o1 (stereo not given in full),0.32%
21,N=C1/C(=C\c2coc3ccccc3c2=O)C(=O)N=C2SC=CN12,-0.01%
22,C/C=C/c1ccc(OCCCNCC(C)O)c(OC)c1 (stereo not given),112% (active)
23,C/C(=N\NC(=O)c1ccccc1)c1ccc(NC(=O)c2cccs2)cc1,0.85%
24,Cc1ccc(C)c(C2=NNC(=O)CC2)c1,0.16%

row,Compound,fluorescence artifact activation
1,COC(=O)N/N=C/c1cccnc1,0.05%
2,CC1(C)C2CCC(C2)C1(C)N=C1OC(CCl)CS1 (stereo not given),1.52%
3,CCNC(=S)N/N=C/c1sc(N2CCCCC2)nc1-c1cccs1,0.09%
4,N#C/C(=C\c1ccc(-c2ccc(F)cc2)o1)C(=O)Nc1nc(-c2cccs2)cs1,15.1% (active)
5,CCN(CC)c1ccc2cc(C(=O)NCc3ccc(F)cc3)c(=N)oc2c1,17.9% (active)
6,CCOc1ccc(N(C)c2ccc(/C=C3/SC(=S)NC3=O)cc2)cc1,0.1%
7,CCN1C(=O)c2cccc3c(NC(=O)c4ccc5c(c4)OCCO5)ccc1c23,36.4% (active)
8,O=C(NCCN1CCOCC1)c1ccccc1N1C(=O)[C@@H]2Cc3c([nH]c4ccccc34)C(c3ccc(F)cc3)N2C1=O (stereo not given in full),0.13%
9,CCCCN(C(=O)c1ccc([N+](=O)[O-])o1)c1c(N)n(CCCC)c(=O)[nH]c1=O,-0.06%
10,O=C(Nc1ccccc1)OC1CCC2CC1CCC2OC(=O)Nc1ccccc1 (stereo not given),-0.01%
11,CCN(CC)c1ccc2cc(C(=O)Nc3ccccn3)c(=O)oc2c1,-0.06%
12,CCn1c(O)c(/C=N/N=C/c2ccccc2)c2ccc(C3=NNC(=O)CC3)cc21,0.02%
13,CN1CCN(C(=O)c2cc3ccccc3[nH]2)CC1,-0.01%
14,O=C(/C=C/c1cn(CC(O)CN2CCCCCC2)c2ccccc12)c1cccs1 (stereo not given),5.69%
15,CCOc1ccc(N=C2NC(=O)S/C2=C\c2ccc(N(C)C)cc2)cc1,1920% (active)
16,CCC1C/C(=C\c2cc(OC)c(OC)cc2OC)C(=O)/C(=C/c2cc(OC)c(OC)cc2OC)C1 (stereo not given),5.41%
17,O=C1/C(=C/c2cccnc2)SC(=S)N1N1CCOCC1,0.1%
18,O=C(CSCc1c(F)cccc1Cl)Nc1ccccc1C(=O)N1CCOCC1,2.06%
19,C=CCn1c(=O)[nH]c2nc3cc(N=CN(C)C)c(C)cc3nc2c1=O,16.2% (active)
20,CN(Cc1ccccc1)C(=O)N1CCOCC1,0.11%
21,Oc1[nH]c2ccccc2c1N=Nc1cccc(Cl)c1,0.77%
22,COc1ccc(N(C(=O)c2ccc(C)cc2)S(=O)(=O)c2cccs2)cc1,54.9% (active)
23,CC(C)CC1C(C#N)=C(N)SC(N)=C1C#N,0.12%

# — PubChem BioAssay AID504382 (The Scripps Research Institute Molecular Screening Center, 2011)
